Screening data as filed in PubChem.
SMARCA2 activ: activators of SMARCA2 function; activation, % at 9.1 µM; actives 1% (n = 370,000); MG213 cells, MMTV-luciferase reporter, dexamethasone, overnight; AID 652017; in the data active = activation above about 7.8%;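 also: 0% = vehicle wells and 100% = reference activator wells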
SR-BI DiI inh: inhibitors of mouse SR-BI mediated HDL lipid uptake; Q61009; ldlA[mSR-BI] CHO cells, DiI-HDL uptake fluorescence, 3 h; inhibition, % at 12.5 µM; actives 0.96% (n = 320,000); AID 488896;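 active = mean replicate inhibition of at least 70% and a set share of replicates each scoring 70 or more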;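 also: 0% = median of neutral control wells and 100% = median of positive control wells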
Target sequence (Q61009 whole entry, looked up): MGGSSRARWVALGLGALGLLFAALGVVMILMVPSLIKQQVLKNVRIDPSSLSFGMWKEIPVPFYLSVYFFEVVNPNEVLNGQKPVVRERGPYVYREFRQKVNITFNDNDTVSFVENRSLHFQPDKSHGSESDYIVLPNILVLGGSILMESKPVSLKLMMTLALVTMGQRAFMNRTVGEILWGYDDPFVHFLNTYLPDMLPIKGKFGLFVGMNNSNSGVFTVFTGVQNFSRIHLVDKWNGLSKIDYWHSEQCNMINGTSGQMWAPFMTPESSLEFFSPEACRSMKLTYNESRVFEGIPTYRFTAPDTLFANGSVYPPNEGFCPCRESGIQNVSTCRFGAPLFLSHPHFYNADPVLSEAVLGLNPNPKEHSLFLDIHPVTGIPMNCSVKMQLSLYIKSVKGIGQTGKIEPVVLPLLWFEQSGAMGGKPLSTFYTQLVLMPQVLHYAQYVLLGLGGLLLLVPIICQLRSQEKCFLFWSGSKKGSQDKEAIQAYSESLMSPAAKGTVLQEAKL
TAG inh: inhibitors of triacylglycerol accumulation. AID 651582. inhibition, % at 12.5 µM. H9c2 cells, Nile Red lipid (TAG) fluorescence; cells loaded with 200 µM oleic acid. actives 0.66% (n = 230,000);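 active = pattern-corrected inhibition of lipid staining of at least 50% with the nuclear-stain viability signal not falling by more than 50%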;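 also: 0% = DMSO wells and 100% = triacsin C control wells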
SR-BI uptake up: activators of SR-BI mediated HDL lipid uptake. CHO ldlA[mSR-BI] cells, DiI-HDL uptake fluorescence, 3 h; 100 = double the neutral-control signal. activation, % at 12.5 µM. actives 0.096% (n = 320,000);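 active = mean replicate activation of at least 60% and every replicate at or above 60%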;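 also: 0% = median plate neutral-control signal and 100% = twice that signal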
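System: CHO ldlA[mSR-BI] cells / Medium: HEPES-buffered (25 mM, pH 7.4) F12 plus 0.5% BSA / Probe or stimulus: labelled HDL, 10 µg/mL / Doses: single compound concentration, delivered by pin transfer / Schedule: 3 h, 37 °C / Measured by: DiI fluorescence, bottom read / Measure: cell-associated DiI fluorescence as measure of HDL uptake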
Vif imaging: blocks HIV Vif function | inhibition, % at 7.49 µM | AID 602346 | HEK293T cells, Vif self-association by quenched fluorescence, imaging, 24 h | actives 0.35% (n = 340,000); in the data active = inhibition above about 50%, passing the limit was not always enough
SMARCA2 conf: confirmation of SMARCA2 (BRM) function activators; actives 30% (n = 3,500); MG213 cells, MMTV-luciferase with dexamethasone, luminescence, overnight; MG213 cells expressing E1A, Rb sequestered; DMSO wells 0%, reference activator 100%; activation, % at 9.1 µM; shares compounds with SMARCA2 activ;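 active = activation above its plate's cutoff, the mean activation of tested wells plus 3 SD, cut at about 7.9% in these data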
VP16 Luc act: activates GAL4-VP16 luciferase, flagging SMARCA2 activator hits; shares compounds with SMARCA2 activ; AID 686939; actives 41% (n = 3,500); HEK293 GAL4-VP16 pG5luc reporter, luciferase luminescence; scaled: DMSO wells 0%, SAHA wells 100%; activation, % at 9.1 µM;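 active = activation above the solvent-only control well mean plus 3 SD, averaged across control plates, cut at about 5.2% in these data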
Numbers without * were called inactive; nt = no result shown. An excerpt weighted towards active compounds, which were near 2.5% of everything screened.

SMILES | SMARCA2 activ | SR-BI DiI inh | TAG inh | SR-BI uptake up | Vif imaging | SMARCA2 conf | VP16 Luc act
C=C1c2ccccc2NC(=O)N1c1ccc(OC)cc1 | 9.1* | 2.6 | nt | -2.6 | 0.0 | 13.3* | 3.5
C=CCN1C(C(=O)OC)CN(Cc2cn(Cc3ccc(Cl)cc3)nn2)CCS1(=O)=O (stereo not given) | 8.5* | nt | nt | nt | nt | 1.9 | 1.5
COc1ccc(NS(=O)(=O)c2cccc(C(=O)NN=Cc3ccc(O)c(OC)c3)c2)cc1 | 0.8 | 20.8 | 1.5 | -20.8 | -2.5 | nt | nt
Cc1ccc(CSc2nnc(-c3ccc(NS(=O)(=O)c4ccccc4)cc3)o2)cc1 | 11.3* | -17.7 | nt | 17.7 | 0.8 | -2.0 | -1.5
O=c1oc2ccc(Cl)cc2cc1-c1nnc(Nc2cccc(C(F)(F)F)c2)s1 | 0.6 | -4.8 | 7.9 | 4.6 | 8.0 | nt | nt
CCN=C1S/C(=C\c2cn(CC(=O)NCc3ccco3)c3ccccc23)C(=O)N1CC | 8.1* | nt | nt | nt | 13.0 | 9.9* | 4.3
CCO[C@@H]1OC(C(=O)N2CCCCCCC2)=C[C@H](c2ccc3c(c2)OCO3)[C@H]1CCCO | -0.8 | -41.7 | -8.1 | 41.7 | -2.4 | nt | nt
N#C/C(=C\c1ccc([N+](=O)[O-])cc1)c1ccccn1 | 10.3* | 4.9 | -3.5 | -4.9 | -0.3 | 5.8 | 6.7*
COc1ccc(CCNC(=S)NC(=O)c2c(-c3ccccc3Cl)noc2C)cc1OC | -0.8 | 13.1 | -9.4 | -13.1 | -2.1 | nt | nt
COc1ccc2oc(C(=O)OCC(=O)N3CCCCC3C)c(C)c2c1 (stereo not given) | 8.4* | 11.7 | 8.1 | -11.7 | 0.5 | 7.4 | 2.1
O=C(Nc1ccc(Br)cn1)c1ccc2ccccc2c1 | 9.3* | 18.8 | nt | -18.7 | 2.4 | 11.9* | 13.6*
COc1cccc2c3c(c(=O)[nH]c12)CC(C)(C)O3 | 12.1* | nt | 4.4 | nt | 9.8 | -0.8 | -0.2
CC(=O)N1CCN(c2ccnc3cc(Cl)ccc23)CC1 | 10.9* | 15.9 | -8.5 | -15.9 | -2.5 | -0.9 | -1.1
CCOC(=O)N1Cc2cc3ccccc3nc2C1 | 8.9* | nt | 3.4 | nt | -6.8 | 7.6 | 10.4*
CSc1nc(C)cc(SCC(=O)Nc2ccccc2)n1 | -2.4 | 33.4 | nt | -33.4 | -4.7 | nt | nt
COc1ccc(NC(=O)NNC(=O)CCn2nc(C)c([N+](=O)[O-])c2C)cc1OC | -2.3 | nt | nt | nt | nt | nt | nt
O=C(CCc1ccccc1)NNC(=S)NC(=O)c1ccccc1 | 1.0 | 3.9 | nt | -3.9 | 0.5 | nt | nt
COc1ccc(OC)c(NC(=O)NCCN2CCN(c3ccccc3)CC2)c1 | -4.3 | 12.7 | nt | -12.7 | nt | nt | nt
COc1ccccc1Cc1c(-c2ccc(OC)c(OC)c2)nc2ccc(C)cn12 | -4.9 | nt | nt | nt | nt | nt | nt
O=C(COc1ccc(S(=O)(=O)NC2CCCCC2)cc1)NC1CCCC1 | 1.7 | 11.8 | 0.4 | -11.8 | 15.8 | nt | nt
CCCCCNC(=O)CCCCn1c(=O)[nH]c2cc(OCC)c(OCC)cc2c1=O | -4.3 | 15.7 | 36.0 | -15.7 | -1.0 | nt | nt
Cc1ccc(NC(=O)NNC(=O)c2cc3ccccc3cc2O)cc1 | 3.2 | 36.8 | nt | nt | 3.7 | nt | nt
COc1ccc(C2=Nn3c(nnc3-c3ccco3)SC2)cc1OC | 8.2* | 50.2 | 22.1 | -50.2 | 14.4 | 13.0* | 9.2*
CCOC(=O)c1sc(NC(=O)CCN2CCN(C)CC2)c(C(=O)OCC)c1C | 8.4* | 1.8 | 13.4 | -1.8 | 3.2 | 1.8 | -0.2
CC(C)C(=O)NNC(=O)CSc1ncnc2c1cnn2-c1ccccc1Cl | -0.8 | 2.7 | nt | -2.7 | 4.1 | nt | nt
SMILES | SMARCA2 activ | SR-BI DiI inh | TAG inh | SR-BI uptake up | Vif imaging | SMARCA2 conf | VP16 Luc act
CCC(=O)Nc1cc2c(cc1Cl)-c1ccccc1C2 | 9.5* | 16.9 | -9.3 | -16.9 | -2.0 | 3.2 | 4.6
Cc1ccc(-c2nnc(-c3cccs3)o2)cc1 | 10.0* | 6.0 | 14.2 | -6.0 | -5.1 | 8.2* | 9.2*
O=C(Cc1nnc(NC(=O)Nc2ccc(F)cc2)s1)NCc1ccccc1 | 0.5 | nt | 5.2 | nt | -6.1 | nt | nt
CCN(CC)CCn1c2ccccc2c2nc3ccc([N+](=O)[O-])cc3cc21 | 10.1* | 25.6 | 35.0 | -25.6 | -1.1 | 99.0* | 5.0
O=C(NCc1ccc(F)cc1)C(c1cccnc1)N(C(=O)c1csnn1)c1ccccc1 (stereo not given) | 9.0* | nt | nt | nt | 0.2 | -4.4 | 0.3
Cc1cc(-n2cnnn2)ccc1C(C)C | 8.5* | -29.9 | nt | 29.9 | 25.1 | 3.4 | 1.6
O=C(O)c1ccc(N=Nc2c(O)[nH]c3cc(Cl)ccc23)cc1 | 13.7* | -1.3 | -7.4 | 1.3 | -1.4 | 12.0* | 13.6*
Cc1ccc(N=Nc2c(N)n[nH]c2N)cc1 | 1.5 | -12.9 | nt | 12.9 | 1.8 | nt | nt
COC(=O)[C@]12C[C@H](CC(=O)NCCCN3CCCC3=O)C(=O)N(Cc3ccccc3)C1=C[C@H](C(C)C)O[C@@H]2C1CC1 | -3.6 | nt | nt | nt | nt | nt | nt
CCc1noc2cc(-c3ccccc3)n(C)c(=O)c12 | 9.7* | nt | nt | nt | nt | 14.3* | 6.8*
COc1cccc(N=c2oc3ccccc3cc2-c2nc3ccccc3[nH]2)c1 | 5.3 | 27.4 | 48.6 | -27.4 | -4.8 | nt | nt
CC(C)CCn1c(Sc2nc3ccccc3o2)nc2c1c(=O)[nH]c(=O)n2C | 8.1* | -29.3 | nt | 29.3 | 3.2 | 2.0 | 4.8
Cc1cc(N2CCOCC2)nc2ccc(NC(=O)CCC(=O)N3CCN(c4ccccc4)CC3)cc12 | 8.2* | nt | nt | nt | 3.5 | 2.3 | 5.4*
CC(C)CCN1CC(C(=O)NCCC2=CCCCC2)CC1=O (stereo not given) | 8.1* | 0.4 | nt | -0.4 | -2.5 | 1.9 | 1.9
O=c1[nH]c(CN2CCN(S(=O)(=O)c3ccccc3C(F)(F)F)CC2)nc2sc3c(c12)CCCC3 | 11.6* | 18.4 | nt | -18.4 | nt | -2.5 | -0.1
CCOC(=O)CN1CCCc2nc(C)c(C)cc21 | -0.7 | nt | nt | nt | nt | nt | nt
CC(C)(C)n1nc(C2CC2)c(Br)c1NC(=O)c1ccc(Cl)cc1 | -0.8 | nt | nt | nt | nt | nt | nt
O=C(OCC1CC(c2ccccc2Cl)=NO1)c1ccc(Br)cc1 (stereo not given) | 10.8* | -19.6 | nt | 19.6 | 5.1 | 4.1 | 0.5
CC(=O)Nc1nc(-c2ccc3c(c2)CC(C)N3C(=O)C2CC2)c(C)s1 (stereo not given) | -1.3 | nt | nt | nt | -9.1 | nt | nt
CCCCNC(=O)C[C@H]1C[C@@]2(C(=O)OC)C(=C[C@H](C(C)C)O[C@@H]2C2CC2)N(Cc2ccccc2)C1=O | -5.2 | nt | nt | nt | nt | nt | nt
Cc1cc(NS(=O)(=O)c2ccc(NC(=O)c3cc(-c4cccnc4)nc4ccc(Cl)cc34)cc2)no1 | -0.6 | 7.4 | nt | -7.4 | -11.4 | nt | nt
COCc1cc(=O)n2[nH]c(-c3ccc(C)cc3)cc2n1 | 10.0* | 5.5 | nt | -5.5 | 5.0 | 8.9* | 4.8
O=C(NCc1ccccc1)[C@H]1CCCN1C(=O)[C@H]1CCCN1C(=O)c1cccs1 | -7.2 | nt | nt | nt | nt | nt | nt
Cc1cccc(C)c1NC(=O)c1c[nH]c2ccccc12 | 13.4* | 3.0 | nt | -3.0 | -5.8 | 8.7* | 9.4*
Nc1ccc2nc(COc3ccccc3)[nH]c2c1 | 11.7* | -9.9 | -2.1 | 9.9 | 3.3 | 0.9 | 0.7
COc1ccc(-c2nc3ccccn3c2C=O)cc1 | 8.7* | -7.7 | nt | 7.7 | -2.9 | 7.6 | 9.0*
